Data from ChEMBL document CHEMBL1135789, “Novel structures derived from 2-[[(2-pyridyl)methyl]thio]-1H-benzimidazole as anti-Helicobacter pylori agents, Part 2” (J Med Chem, 2002).
In brackets after ≈: the same amount, converted by molar mass.

Tests used:
Mus musculus [1] = experiment: AUC (area under curve) after oral dosing by gavage needle at 30 mg/kg in C57BL/6NTac female mice; Not checked; assay type: ADME, organism-based, Plasma; design: dose 30 mg/kg, route oral; conditions: in vivo
Summary of the method: (§1)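 Single oral gavage dose of 30 mg/kg in 85:15 0.5% aqueous hydroxypropylmethylcellulose:PEG-400, given to female C57BL/6NTac mice (6 weeks, 20 g). Plasma was diluted with MeCN to remove proteins, and the parent compound was quantified by LC-MS in single ion recording mode against calibration curves (LLOQ 10-50 ng/mL).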

Mus musculus [2] = experiment: Maximum plasma concentration (Cmax) after oral dosing by gavage needle at 30 mg/kg in C57BL/6NTac female mice; Not checked; assay type: ADME, organism-based; design: dose 30 mg/kg, route oral; conditions: in vivo; summary of the method: as §1
Helicobacter pylori [3] = experiment: Minimum inhibitory concentration against Helicobacter pylori (Helicobacter pylori) ARHp strain 115; assay type: functional
Summary of the method: (§2)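 Broth microdilution with two-fold serial dilutions in Brucella broth plus 5% (v/v) heat-inactivated FCS. Strains were pre-grown microaerophilically (5% O2, 10% CO2, 85% N2) on blood agar at 37 °C and passaged twice. The inoculum was a final 10^7 cells/mL.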

Helicobacter pylori [4] = experiment: Minimum inhibitory concentration against Helicobacter pylori (Helicobacter pylori) ARHp strain 206; assay type: functional; summary of the method: as §2
Helicobacter pylori [5] = experiment: Minimum inhibitory concentration against Helicobacter pylori (Helicobacter pylori) ARHp strain 80; assay type: functional; summary of the method: as §2
Helicobacter pylori [6] = experiment: Minimum inhibitory concentration against Helicobacter pylori (Helicobacter pylori) ARHp strain 81; assay type: functional; summary of the method: as §2
Helicobacter pylori [7] = experiment: Minimum bacterial concentration (MBC) at which maximum growth inhibition against Helicobacter pylori has occurred; assay type: functional
Summary of the method: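 Strain ARHp206. Aliquots from microdilution wells showing no growth were plated on trypticase soy agar with 5% sheep blood. The MBC was judged by visual inspection as the concentration giving maximum growth inhibition.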

[8] = Maximum plasma concentration (Cmax) after oral dosing by gavage needle at 30 mg/kg in C57BL/6NTac female mice; assay type: ADME, organism-based; design: dose 30 mg/kg, route oral; conditions: mouse; summary of the method: as §1
Mus musculus [9] = experiment: AUC (area under curve) after oral dosing by gavage needle at 30 mg/kg in C57BL/6NTac female mice; assay type: ADME, organism-based, Plasma; design: dose 30 mg/kg, route oral; conditions: in vivo; summary of the method: as §1
Mus musculus [10] = experiment: Maximum plasma concentration (Cmax) after oral dosing by gavage needle at 30 mg/kg in C57BL/6NTac female mice; Not detected; assay type: ADME, organism-based; design: dose 30 mg/kg, route oral; conditions: in vivo; summary of the method: as §1
Mus musculus [11] = experiment: AUC (area under curve) after oral dosing by gavage needle at 30 mg/kg in C57BL/6NTac female mice; Not detected; assay type: ADME, organism-based, Plasma; design: dose 30 mg/kg, route oral; conditions: in vivo; summary of the method: as §1

Row | SMILES | AUC (Mus musculus [1]) | Cmax (Mus musculus [2]) | MIC (Helicobacter pylori [3]) [mg/L] | MIC (Helicobacter pylori [4]) [mg/L] | MIC (Helicobacter pylori [5]) [mg/L] | MIC (Helicobacter pylori [6]) [mg/L] | Cmax [8] [µg/mL] | AUC (Mus musculus [9]) [µg·h/mL] | Cmax (Mus musculus [10]) | AUC (Mus musculus [11]) | MBC (Helicobacter pylori [7]) [mg/L]
1 | Cc1c(CSc2nc3ccccc3[nH]2)cccc1SCCNS(=O)(=O)c1cccc2cccnc12 | Not checked | Not checked | 4 (≈ 7.68 µM) | 8 (≈ 15.4 µM) | 4 (≈ 7.68 µM) | 8 (≈ 15.4 µM) | – | – | – | – | > 8
2 | Cc1c(CSc2nc3ccccc3[nH]2)cccc1SCCNC(=O)Nc1ccccc1 | – | – | 0.5 (≈ 1.11 µM) | 0.5 (≈ 1.11 µM) | 0.5 (≈ 1.11 µM) | 0.5 (≈ 1.11 µM) | 0.14 | 0.283 | – | – | 8 (≈ 17.8 µM)
3 | Cc1c(CSc2nc3ccccc3[nH]2)cccc1SCCO | Not checked | Not checked | 1 (≈ 3.03 µM) | 1 (≈ 3.03 µM) | 1 (≈ 3.03 µM) | 1 (≈ 3.03 µM) | – | – | – | – | > 8
4 | Cc1c(CSc2nccs2)cccc1SCCOC(=O)Nc1ccccc1 | – | – | 0.5 (≈ 1.2 µM) | 0.5 (≈ 1.2 µM) | 0.5 (≈ 1.2 µM) | 0.5 (≈ 1.2 µM) | 0.074 | 0.099 | – | – | 8 (≈ 19.2 µM)
5 | Cc1c(CSc2ccncc2)cccc1SCCOC(=O)Nc1ccccc1 | Not checked | Not checked | 0.25 (≈ 0.609 µM) | 0.5 (≈ 1.22 µM) | 0.25 (≈ 0.609 µM) | 0.5 (≈ 1.22 µM) | – | – | – | – | 8 (≈ 19.5 µM)
6 | Cc1c(CSc2nc3ccccc3[nH]2)cccc1SCCN | Not checked | Not checked | 4 (≈ 12.1 µM) | 8 (≈ 24.3 µM) | 4 (≈ 12.1 µM) | 8 (≈ 24.3 µM) | – | – | – | – | > 8
7 | Cc1c(CSc2nc3ccccc3[nH]2)cccc1SCCOC(=O)Nc1ccc(F)c(F)c1 | – | – | 0.25 (≈ 0.515 µM) | 0.5 (≈ 1.03 µM) | 0.25 (≈ 0.515 µM) | 0.5 (≈ 1.03 µM) | 0.398 | 1.13 | – | – | 8 (≈ 16.5 µM)
8 | Cc1c(CSc2nc3ccccc3[nH]2)cccc1SCCOC(=O)Nc1ccccc1 | – | – | 0.5 (≈ 1.11 µM) | 0.5 (≈ 1.11 µM) | 0.5 (≈ 1.11 µM) | 0.5 (≈ 1.11 µM) | 0.906 | 2.07 | – | – | 1 (≈ 2.22 µM)
9 | Cc1c(CSc2nc3ccccc3[nH]2)cccc1SCCNC(=O)c1cnccn1 | – | – | 0.25 (≈ 0.574 µM) | 0.5 (≈ 1.15 µM) | 0.25 (≈ 0.574 µM) | 0.5 (≈ 1.15 µM) | 0.471 | 0.271 | – | – | > 8
10 | Cc1ncc([N+](=O)[O-])n1CCO [METRONIDAZOLE] | Not checked | Not checked | 1 (≈ 5.84 µM) | 1 (≈ 5.84 µM) | 8 (≈ 46.7 µM) | 1 (≈ 5.84 µM) | – | – | – | – | –

Continued, in another order:

Row | AUC (Mus musculus [1]) | Cmax (Mus musculus [2]) | MIC (Helicobacter pylori [3]) [mg/L] | MIC (Helicobacter pylori [4]) [mg/L] | MIC (Helicobacter pylori [5]) [mg/L] | MIC (Helicobacter pylori [6]) [mg/L] | Cmax [8] [µg/mL] | AUC (Mus musculus [9]) [µg·h/mL] | Cmax (Mus musculus [10]) | AUC (Mus musculus [11]) | SMILES | MBC (Helicobacter pylori [7]) [mg/L]
11 | – | – | 0.25 (≈ 0.521 µM) | 0.5 (≈ 1.04 µM) | 0.25 (≈ 0.521 µM) | 0.5 (≈ 1.04 µM) | 0.797 | 1.63 | – | – | COc1cccc(NC(=O)OCCSc2cccc(CSc3nc4ccccc4[nH]3)c2C)c1 | 8 (≈ 16.7 µM)
12 | – | – | 0.5 (≈ 1.14 µM) | 1 (≈ 2.27 µM) | 0.5 (≈ 1.14 µM) | 1 (≈ 2.27 µM) | – | – | Not detected | Not detected | Cc1c(CSc2nc3ccccc3[nH]2)cccc1SCC(=O)NCc1cccs1 | 8 (≈ 18.2 µM)
13 | – | – | 0.25 (≈ 0.607 µM) | 0.5 (≈ 1.21 µM) | 0.25 (≈ 0.607 µM) | 0.5 (≈ 1.21 µM) | 0.057 | 0.135 | – | – | Cc1c(CSc2nc3ccccc3[nH]2)cccc1SCC(=O)N1CCCCC1 | > 8
14 | Not checked | Not checked | > 16 | > 16 | > 16 | > 16 | – | – | – | – | Cc1c(CSc2nc3ccccc3[nH]2)cccc1SCC(=O)O | > 8
15 | – | – | 1 (≈ 2.31 µM) | 1 (≈ 2.31 µM) | 1 (≈ 2.31 µM) | 1 (≈ 2.31 µM) | – | – | Not detected | Not detected | Cc1c(CSc2nc3ccccc3[nH]2)cccc1SCC(=O)NCc1ccccc1 | 1 (≈ 2.31 µM)
16 | – | – | 0.5 (≈ 1.01 µM) | 1 (≈ 2.03 µM) | 0.5 (≈ 1.01 µM) | 1 (≈ 2.03 µM) | 0.331 | 0.299 | – | – | Cc1c(CSc2nc3ccccc3[nH]2)cccc1SCCOC(=O)Nc1ccc(N(C)C)cc1 | > 8
17 | Not checked | Not checked | 0.06 (≈ 0.164 µM) | 0.12 (≈ 0.328 µM) | 0.06 (≈ 0.164 µM) | 0.06 (≈ 0.164 µM) | – | – | – | – | CC1(C)S[C@@H]2[C@H](NC(=O)[C@H](N)c3ccc(O)cc3)C(=O)N2[C@H]1C(=O)O [AMOXICILLIN] | –
18 | – | – | < 0.06 | < 0.06 | < 0.06 | < 0.06 | 1 | 1.77 | – | – | CC[C@H]1OC(=O)[C@H](C)[C@@H](O[C@H]2C[C@@](C)(OC)[C@@H](O)[C@H](C)O2)[C@H](C)[C@@H](O[C@@H]2O[C@H](C)C[C@H](N(C)C)[C@H]2O)[C@](C)(OC)C[C@@H](C)C(=O)[C@H](C)[C@@H](O)[C@]1(C)O [CLARITHROMYCIN] | –
19 | – | – | 1 (≈ 2.25 µM) | 1 (≈ 2.25 µM) | 1 (≈ 2.25 µM) | 1 (≈ 2.25 µM) | – | – | – | – | CN(C)[C@@H]1C(O)=C(C(N)=O)C(=O)[C@@]2(O)C(O)=C3C(=O)c4c(O)cccc4[C@@](C)(O)[C@H]3C[C@@H]12 [TETRACYCLINE] | –
